Experimental data reported in ChEMBL document CHEMBL5696444 (Nat Commun, 2017).
Activity calls are given as the source filed them. The calls are words filed in the database; no cut-off is given here.

Assays:
[1] = target: Dual specificity protein kinase CLK1 (Homo sapiens) (UniProt P49759); assay: Inhibition of CLK1 (unknown origin) at 123 nM in the presence of ATP by Kinome scan method relative to control; conditions: time > 6.0 hrs
HCT-116 [2] = assay: Induction of cell cycle arrest in human HCT-116 cells assessed as sub G0/G1 phase at 10 uM incubated for 6 hrs by flow cytometry analysis (Rvb=1.6%); type: functional
HCT-116 [3] = assay: Induction of cell cycle arrest in human HCT-116 cells assessed as sub G0/G1 phase at 0.5 uM incubated for 6 hrs by flow cytometry analysis (Rvb=1.6%); type: functional
[4] = target: Dual specificity protein kinase CLK1 (Homo sapiens) (UniProt P49759); assay: Inhibition of CLK (unknown origin) in human 184-hTERT cells assessed as induction in alternative splicing effect in CDC6-RARA level incubated for 6 hrs by RT-PCR analysis; type: cell-based; conditions: dose 0.2-5 µM
In short: (§1)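 Cells exposed to graded T3 concentrations for 6 h (chosen to avoid cytotoxicity), with a DMSO vehicle control. Total RNA was reverse-transcribed with oligo-dT primers. Targeted splice or conjoined-gene products were quantified by real-time qPCR or by targeted next-generation sequencing. Conjoined-gene isoform expression was normalized to a sequenced housekeeping gene.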

HCT-116 [5] = assay: Induction of apoptosis in human HCT-116 cells assessed as late apoptosis at 0.5 uM incubated for > 6 hrs by annexin V/PI staining based analysis (Rvb=6.12%); type: functional
[6] = target: Dual specificity protein kinase CLK1 (Homo sapiens) (UniProt P49759); assay: Inhibition of CLK (unknown origin) in human MDA-MB-468 cells assessed as SRSF6 phosphorylation level incubated for 3 hrs by immunoblot analysis; type: cell-based
[7] = target: Dual specificity tyrosine-phosphorylation-regulated kinase 3 (Homo sapiens) (UniProt O43781); assay: Inhibition of DYRK3 (unknown origin) at 123 nM in the presence of ATP by Kinome scan method relative to control; conditions: time > 6.0 hrs
Sequence of Dual specificity tyrosine-phosphorylation-regulated kinase 3 (Homo sapiens) (O43781 whole entry): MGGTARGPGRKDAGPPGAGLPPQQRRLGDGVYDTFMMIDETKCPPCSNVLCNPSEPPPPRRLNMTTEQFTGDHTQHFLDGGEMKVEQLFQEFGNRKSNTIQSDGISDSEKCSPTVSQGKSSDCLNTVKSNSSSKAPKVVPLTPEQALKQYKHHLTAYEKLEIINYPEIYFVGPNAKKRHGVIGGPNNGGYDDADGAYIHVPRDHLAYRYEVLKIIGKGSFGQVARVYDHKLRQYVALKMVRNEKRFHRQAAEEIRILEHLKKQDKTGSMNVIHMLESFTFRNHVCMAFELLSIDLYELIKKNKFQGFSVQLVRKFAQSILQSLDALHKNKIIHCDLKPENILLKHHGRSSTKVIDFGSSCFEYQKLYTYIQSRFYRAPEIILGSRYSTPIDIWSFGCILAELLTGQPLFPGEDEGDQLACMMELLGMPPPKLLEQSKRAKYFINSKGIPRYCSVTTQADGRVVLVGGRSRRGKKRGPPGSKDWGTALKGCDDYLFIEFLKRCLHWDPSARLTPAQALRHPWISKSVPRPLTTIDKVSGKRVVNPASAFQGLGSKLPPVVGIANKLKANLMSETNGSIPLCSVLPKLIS

HCT-116 [8] = assay: Induction of cell cycle arrest in human HCT-116 cells assessed as G2/M phase at 0.5 uM incubated for 24 hrs by flow cytometry analysis (Rvb=17.9%); type: functional
HCT-116 [9] = assay: Induction of cell cycle arrest in human HCT-116 cells assessed as G0/G1 phase at 5 uM incubated for 6 hrs by flow cytometry analysis (Rvb=35.0%); type: functional
[10] = target: Ephrin type-A receptor 5 (Homo sapiens) (UniProt P54756); assay: Inhibition of EPHA5 (unknown origin) at 100 nM in the presence of ATP by Kinome scan method relative to control
[11] = target: Ephrin type-B receptor 1 (Homo sapiens) (UniProt P54762); assay: Inhibition of EPHB1 (unknown origin) at 100 nM in the presence of ATP by Kinome scan method relative to control
Sequence of Ephrin type-B receptor 1 (Homo sapiens) (P54762 whole entry): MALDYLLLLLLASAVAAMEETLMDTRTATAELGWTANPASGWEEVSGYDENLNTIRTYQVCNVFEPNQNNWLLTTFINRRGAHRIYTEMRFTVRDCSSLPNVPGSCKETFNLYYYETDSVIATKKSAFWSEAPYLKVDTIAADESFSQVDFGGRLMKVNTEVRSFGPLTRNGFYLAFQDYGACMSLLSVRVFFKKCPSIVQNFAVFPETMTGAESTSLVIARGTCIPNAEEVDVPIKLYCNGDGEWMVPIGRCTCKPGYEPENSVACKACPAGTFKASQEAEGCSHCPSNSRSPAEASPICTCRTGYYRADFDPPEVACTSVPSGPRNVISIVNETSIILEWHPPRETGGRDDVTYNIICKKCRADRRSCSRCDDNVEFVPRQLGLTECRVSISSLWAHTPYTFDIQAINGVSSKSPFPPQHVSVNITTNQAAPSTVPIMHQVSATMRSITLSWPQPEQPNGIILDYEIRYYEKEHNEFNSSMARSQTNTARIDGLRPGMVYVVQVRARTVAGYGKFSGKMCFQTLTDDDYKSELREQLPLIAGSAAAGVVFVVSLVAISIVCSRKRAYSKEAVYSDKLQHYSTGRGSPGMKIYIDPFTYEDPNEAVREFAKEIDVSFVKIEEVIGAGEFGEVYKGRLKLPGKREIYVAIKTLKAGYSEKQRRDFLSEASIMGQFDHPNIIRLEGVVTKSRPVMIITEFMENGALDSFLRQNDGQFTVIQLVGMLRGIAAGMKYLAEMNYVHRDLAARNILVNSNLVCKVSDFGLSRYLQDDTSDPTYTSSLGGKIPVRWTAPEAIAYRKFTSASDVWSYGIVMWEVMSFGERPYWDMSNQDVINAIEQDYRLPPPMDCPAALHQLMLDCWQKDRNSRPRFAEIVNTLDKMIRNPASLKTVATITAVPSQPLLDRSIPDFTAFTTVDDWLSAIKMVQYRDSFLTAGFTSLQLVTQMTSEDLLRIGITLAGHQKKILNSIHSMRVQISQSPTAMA

HCT-116 [12] = assay: Induction of cell cycle arrest in human HCT-116 cells assessed as S phase at 0.1 uM incubated for 24 hrs by flow cytometry analysis (Rvb=46.4%); type: functional
[13] = target: Dual specificity protein kinase CLK3 (Homo sapiens) (UniProt P49761); assay: Inhibition of CLK3 (unknown origin) at 123 nM in the presence of ATP by Kinome scan method relative to control; conditions: time > 6.0 hrs
Sequence of Dual specificity protein kinase CLK3 (Homo sapiens) (P49761 whole entry, looked up): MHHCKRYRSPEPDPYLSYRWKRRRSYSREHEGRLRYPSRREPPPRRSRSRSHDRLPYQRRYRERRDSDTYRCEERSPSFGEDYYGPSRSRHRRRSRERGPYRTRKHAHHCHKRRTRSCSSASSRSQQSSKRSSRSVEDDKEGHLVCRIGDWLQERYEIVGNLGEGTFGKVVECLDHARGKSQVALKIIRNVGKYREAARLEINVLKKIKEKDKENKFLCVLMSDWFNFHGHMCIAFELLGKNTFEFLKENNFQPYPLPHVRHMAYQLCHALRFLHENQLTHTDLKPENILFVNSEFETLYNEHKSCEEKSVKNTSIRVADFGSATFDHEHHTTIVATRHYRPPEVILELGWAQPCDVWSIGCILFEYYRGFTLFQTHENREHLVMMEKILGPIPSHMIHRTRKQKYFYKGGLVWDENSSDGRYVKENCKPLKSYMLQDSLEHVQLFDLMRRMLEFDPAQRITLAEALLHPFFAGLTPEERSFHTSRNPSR

[14] = target: Dual specificity protein kinase CLK1 (Homo sapiens) (UniProt P49759); assay: Inhibition of CLK (unknown origin) in human 184-hTERT cells assessed as induction in alternative splicing effect in RBM25-PSEN1 level incubated for 6 hrs by RT-PCR analysis; type: cell-based; conditions: dose 0.2-5 µM; in short: as §1
[15] = target: SRSF protein kinase 1 (Homo sapiens) (UniProt Q96SB4); assay: Inhibition of SRPK1 (unknown origin) at 123 nM in the presence of ATP by Kinome scan method relative to control; conditions: time > 6.0 hrs
Sequence of SRSF protein kinase 1 (Homo sapiens) (Q96SB4 whole entry): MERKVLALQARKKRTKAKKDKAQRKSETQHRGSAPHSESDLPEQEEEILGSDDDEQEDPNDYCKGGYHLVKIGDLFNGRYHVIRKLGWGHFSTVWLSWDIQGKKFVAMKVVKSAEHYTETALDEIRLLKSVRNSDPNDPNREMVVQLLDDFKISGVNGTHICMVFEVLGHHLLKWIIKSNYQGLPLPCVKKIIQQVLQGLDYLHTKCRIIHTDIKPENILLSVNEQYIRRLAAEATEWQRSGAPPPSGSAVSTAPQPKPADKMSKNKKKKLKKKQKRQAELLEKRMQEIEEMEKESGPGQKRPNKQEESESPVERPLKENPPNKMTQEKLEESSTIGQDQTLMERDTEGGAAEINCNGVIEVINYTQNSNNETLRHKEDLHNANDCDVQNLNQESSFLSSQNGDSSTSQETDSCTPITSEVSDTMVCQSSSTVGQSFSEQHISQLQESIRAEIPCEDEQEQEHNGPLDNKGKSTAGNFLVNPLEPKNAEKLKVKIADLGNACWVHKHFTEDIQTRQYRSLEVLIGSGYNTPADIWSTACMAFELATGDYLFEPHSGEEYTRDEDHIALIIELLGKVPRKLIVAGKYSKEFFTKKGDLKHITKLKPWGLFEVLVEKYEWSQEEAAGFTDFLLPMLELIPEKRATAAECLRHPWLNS

[16] = target: Serine/threonine-protein kinase Chk2 (Homo sapiens) (UniProt O96017); assay: Inhibition of CHEK2 (unknown origin) at 1000 nM in the presence of ATP by Kinome scan method relative to control
Sequence of Serine/threonine-protein kinase Chk2 (Homo sapiens) (O96017 whole entry): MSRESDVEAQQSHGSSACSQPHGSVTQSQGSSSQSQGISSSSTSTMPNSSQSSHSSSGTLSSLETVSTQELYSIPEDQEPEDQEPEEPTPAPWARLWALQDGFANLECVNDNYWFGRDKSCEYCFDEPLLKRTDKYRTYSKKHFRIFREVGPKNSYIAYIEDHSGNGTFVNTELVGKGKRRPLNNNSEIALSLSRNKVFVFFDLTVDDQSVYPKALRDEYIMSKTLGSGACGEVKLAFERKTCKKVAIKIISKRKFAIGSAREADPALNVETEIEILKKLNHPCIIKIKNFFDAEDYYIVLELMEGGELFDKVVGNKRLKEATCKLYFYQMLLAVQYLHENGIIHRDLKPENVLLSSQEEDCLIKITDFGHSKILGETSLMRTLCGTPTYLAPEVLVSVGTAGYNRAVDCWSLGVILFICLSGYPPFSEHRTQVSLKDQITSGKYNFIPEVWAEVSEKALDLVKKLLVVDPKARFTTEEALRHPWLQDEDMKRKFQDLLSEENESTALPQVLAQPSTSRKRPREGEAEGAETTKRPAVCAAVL

[17] = target: AMP-activated protein kinase (AMPK) alpha-1/beta-1/gamma-1 (Homo sapiens) (UniProt P54619+Q9Y478+Q13131); assay: Inhibition of AMPK A1/B1/G1 (unknown origin) at 100 nM in the presence of ATP by Kinome scan method relative to control; type: protein-complex assay
[18] = target: Fibroblast growth factor receptor 1 (Homo sapiens) (UniProt P11362); assay: Inhibition of FGFR1 (unknown origin) at 100 nM in the presence of ATP by Kinome scan method relative to control
Sequence of Fibroblast growth factor receptor 1 (Homo sapiens) (P11362 22-822 limits assumed): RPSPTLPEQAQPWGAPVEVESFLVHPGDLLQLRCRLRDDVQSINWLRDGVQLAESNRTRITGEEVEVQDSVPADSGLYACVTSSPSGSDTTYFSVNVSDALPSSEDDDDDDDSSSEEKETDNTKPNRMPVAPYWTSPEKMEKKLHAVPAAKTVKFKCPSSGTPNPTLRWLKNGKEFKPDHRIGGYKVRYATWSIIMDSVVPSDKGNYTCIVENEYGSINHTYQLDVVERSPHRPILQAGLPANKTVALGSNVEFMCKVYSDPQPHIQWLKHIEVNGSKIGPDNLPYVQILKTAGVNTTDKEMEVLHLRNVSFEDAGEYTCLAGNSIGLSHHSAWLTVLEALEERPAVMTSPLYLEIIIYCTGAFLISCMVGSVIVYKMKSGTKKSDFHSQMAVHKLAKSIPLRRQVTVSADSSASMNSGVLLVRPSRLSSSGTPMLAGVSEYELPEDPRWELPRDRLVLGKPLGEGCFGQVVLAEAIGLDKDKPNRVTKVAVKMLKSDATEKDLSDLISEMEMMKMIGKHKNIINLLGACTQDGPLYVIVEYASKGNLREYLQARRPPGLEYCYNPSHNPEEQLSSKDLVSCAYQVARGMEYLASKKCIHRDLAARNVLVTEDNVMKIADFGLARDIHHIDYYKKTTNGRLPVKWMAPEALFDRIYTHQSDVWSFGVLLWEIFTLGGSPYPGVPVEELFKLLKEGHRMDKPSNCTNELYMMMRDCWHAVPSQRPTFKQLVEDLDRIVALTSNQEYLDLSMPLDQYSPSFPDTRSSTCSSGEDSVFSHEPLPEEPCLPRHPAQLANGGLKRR

[19] = target: Mitogen-activated protein kinase 9 (Homo sapiens) (UniProt P45984); assay: Inhibition of MAPK9 (unknown origin) at 100 nM in the presence of ATP by Kinome scan method relative to control
[20] = target: Dual specificity tyrosine-phosphorylation-regulated kinase 1A (Homo sapiens, UniProt Q13627); assay: Inhibition of DYRK1A (unknown origin) at 123 nM in the presence of ATP by Kinome scan method relative to control; conditions: time > 6.0 hrs
[21] = target: Dual specificity protein kinase CLK2 (Homo sapiens, UniProt P49760); assay: Inhibition of N-terminal FLAG-tagged human CLK2 at 123 nM in the presence of ATP by Kinome scan method relative to control; conditions: time > 6.0 hrs
Sequence of Dual specificity protein kinase CLK2 (P49760 whole entry, looked up): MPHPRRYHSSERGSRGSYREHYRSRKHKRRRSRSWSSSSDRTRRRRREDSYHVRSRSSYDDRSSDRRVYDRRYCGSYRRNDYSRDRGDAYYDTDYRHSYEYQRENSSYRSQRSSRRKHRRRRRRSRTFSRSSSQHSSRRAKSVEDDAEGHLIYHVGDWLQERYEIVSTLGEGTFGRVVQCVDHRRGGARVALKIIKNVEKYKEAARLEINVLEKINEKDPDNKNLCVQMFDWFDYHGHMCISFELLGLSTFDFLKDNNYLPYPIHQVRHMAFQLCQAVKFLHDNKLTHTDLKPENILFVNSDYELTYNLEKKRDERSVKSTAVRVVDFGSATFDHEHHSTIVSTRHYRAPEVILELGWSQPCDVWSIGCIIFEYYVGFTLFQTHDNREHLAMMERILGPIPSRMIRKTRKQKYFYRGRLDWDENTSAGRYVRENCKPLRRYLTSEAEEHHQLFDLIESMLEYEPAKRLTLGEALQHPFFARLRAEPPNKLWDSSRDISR

Homo sapiens = organism: Homo sapiens; assay: Inhibition of CDK2/cyclin A (unknown origin) at 1000 nM in the presence of ATP by Kinome scan method relative to control
HCT-116 [22] = assay: Induction of apoptosis in human HCT-116 cells assessed as late apoptosis at 0.1 uM incubated for > 6 hrs by annexin V/PI staining based analysis (Rvb=6.12%); type: functional
HCT-116 [23] = assay: Induction of cell cycle arrest in human HCT-116 cells assessed as S phase at 1 uM incubated for 6 hrs by flow cytometry analysis (Rvb=39.3%); type: functional
[24] = Stability of compound in tissue culture medium assessed as remaining parent compound at 5.30 uM incubated for 48 hrs; type: physicochemical; conditions: read-out: Stability
[25] = target: Dual specificity protein kinase CLK1 (Homo sapiens) (UniProt P49759); assay: Inhibition of CLK (unknown origin) in human 184-hTERT cells assessed as induction in alternative splicing effect in S6K skipped exon /canonical form incubated for 6 hrs by RT-PCR analysis; type: cell-based; conditions: dose 0.2-5 µM; in short: as §1
[26] = target: Dual specificity protein kinase CLK3 (Homo sapiens) (UniProt P49761); assay: Inhibition of CLK3 (unknown origin) in human HCT-116 cells assessed as increase in CLK3 protein level at 0.5 to 0.1 uM incubated for 6 hrs by immunoblot analysis; type: cell-based; conditions: dose 0.5-0.1 µM
In short: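 HCT116 cells were treated for 3 or 6 h and lysed in SDS sample buffer (Tris-HCl pH 6.8), then boiled for 5 min. Lysates were run on 5–15% or 4–12% gradient gels and transferred to nitrocellulose or PVDF. Blots were blocked in milk or BSA/TBS-T and probed overnight at 4 °C with anti-phospho-SR (1H4, 1/1000), anti-SR, anti-CLK1 or anti-CLK3 antibodies, with GAPDH as loading control.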

HCT-116 [27] = assay: Induction of cell cycle arrest in human HCT-116 cells assessed as S phase at 5 uM incubated for 6 hrs by flow cytometry analysis (Rvb=39.3%); type: functional
HCT-116 [28] = assay: Induction of apoptosis in human HCT-116 cells assessed as viable cells at 10 uM incubated for > 6 hrs by annexin V/PI staining based analysis (Rvb=90.04%); type: functional; conditions: read-out: Activity
[29] = target: Dual specificity protein kinase CLK1 (Homo sapiens) (UniProt P49759); assay: Inhibition of CLK (unknown origin) in human HCT-116 cells assessed as induction in alternative splicing effect in CDC6-RARA level incubated for 6 hrs by RT-PCR analysis; type: cell-based; conditions: dose 0.2-5 µM; in short: as §1

Sequence of Dual specificity protein kinase CLK1 (Homo sapiens) (P49759 whole entry, looked up, canonical isoform): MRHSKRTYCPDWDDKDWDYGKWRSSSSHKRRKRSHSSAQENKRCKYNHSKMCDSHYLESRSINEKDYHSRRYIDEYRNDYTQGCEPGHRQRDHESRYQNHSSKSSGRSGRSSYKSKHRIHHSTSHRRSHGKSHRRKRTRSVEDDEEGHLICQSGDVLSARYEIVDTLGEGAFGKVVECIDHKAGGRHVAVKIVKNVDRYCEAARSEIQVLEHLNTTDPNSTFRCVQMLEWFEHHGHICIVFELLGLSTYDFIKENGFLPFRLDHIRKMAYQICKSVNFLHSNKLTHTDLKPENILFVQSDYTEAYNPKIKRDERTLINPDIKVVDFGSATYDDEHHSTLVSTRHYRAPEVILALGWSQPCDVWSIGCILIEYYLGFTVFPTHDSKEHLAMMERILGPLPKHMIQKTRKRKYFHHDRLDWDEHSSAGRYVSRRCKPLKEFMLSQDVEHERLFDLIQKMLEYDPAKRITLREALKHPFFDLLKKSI

CN1CCN(C(=O)C(C)(C)c2ccc(C(=O)Nc3cn4cc(-c5ccncc5)ccc4n3)cc2)CC1 [T3-CLK]
inhibition [1]: 91% | Activity (HCT-116 [2]): 1.7% | Activity (HCT-116 [3]): 1.6% | inhibition [4]: Dose-Dependent Effect | Activity (HCT-116 [5]): 6.85% | inhibition [6]: Active | inhibition [7]: -2% | Activity (HCT-116 [8]): 68.1% | Activity (HCT-116 [9]): 28.1% | inhibition [10]: -6% | inhibition [11]: 5% | Activity (HCT-116 [12]): 40.7% | inhibition [13]: 38% | inhibition [14]: Dose-Dependent Effect | inhibition [15]: -3% | inhibition [16]: 24% | inhibition [17]: -2% | inhibition [18]: 4% | inhibition [19]: 3% | inhibition [20]: 74% | inhibition [21]: 92% | inhibition (Homo sapiens): 3% | Activity (HCT-116 [22]): 8.29% | Activity (HCT-116 [23]): 47% | remaining at 48 h, 5.3 µM [24]: 98.7% | inhibition [25]: Dose-Dependent Effect | inhibition [26]: Active | Activity (HCT-116 [27]): 37.4% | viability at 10 µM (HCT-116 [28]): 87.3% | inhibition [29]: Dose-Dependent Effect
